# Results taken from ChEMBL document CHEMBL3243962, “Antileukemic activity of derivatives of 1,2-dimethyl-3,4-bis(hydroxymethyl)-5-phenylpyrrole bis(N-methylcarbamate)” (J Med Chem, 1979).
# Tests used:
# P388 [1] = test: Antitumor activity against mouse P388 cells allografted in CD2F1 mouse assessed as increase in mouse survival at 30 mg/kg, ip of total 9 doses starting 24 hrs post tumor inoculation measured on day 5 of inoculation relative to control; type: functional; details: route intraperitoneal
# Outline: (§1)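 Male CD2F1 mice inoculated ip with 6×10^6 P388 leukemia cells. Dosing was ip as a suspension in distilled water–Tween 80, nine daily doses starting 24 h after inoculation. Activity was read as median survival time of treated vs control mice (% T/C); % T/C ≥ 120 was considered significant. Groups were 6 mice.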
# Mus musculus [2] = test: Toxicity in mouse P388 cells allografted CD2F1 mouse assessed as body weight loss at 15 mg/kg, ip of total 9 doses starting 24 hrs post tumor inoculation measured on day 5 of inoculation relative to control; type: organism-based; design: dose 15 mg/kg, route intraperitoneal; details: in vivo
# Outline: (§2)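 Male CD2F1 mice inoculated ip with 6×10^6 P388 leukemia cells. Compounds given ip as distilled water–Tween 80 suspension, nine daily doses starting 24 h after inoculation; six mice per dose group. Treated-minus-control body-weight change (T − C) and toxicity-day survivors recorded on day 5 (4 days after first dose).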
# P388 [3] = test: Antitumor activity against mouse P388 cells allografted in CD2F1 mouse assessed as increase in mouse survival at 15 mg/kg, ip of total 9 doses starting 24 hrs post tumor inoculation measured on day 5 of inoculation relative to control; type: functional; details: route intraperitoneal; outline: as §1
# Mus musculus [4] = test: Toxicity in mouse P388 cells allografted CD2F1 mouse assessed as body weight loss at 30 mg/kg, ip of total 9 doses starting 24 hrs post tumor inoculation measured on day 5 of inoculation relative to control; type: organism-based; design: dose 30 mg/kg, route intraperitoneal; details: in vivo; outline: as §2
# Mus musculus [5] = test: Toxicity in mouse P388 cells allografted CD2F1 mouse assessed as mouse survival at 7.5 mg/kg, ip of total 9 doses starting 24 hrs post tumor inoculation measured on day 5 of inoculation relative to control; type: organism-based; design: dose 7.5 mg/kg, route intraperitoneal; details: in vivo
# Outline: (§3)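 Male CD2F1 mice bearing ip P388 leukemia (6×10^6 cells) were dosed ip with nine daily doses in distilled water–Tween 80 suspension, starting 24 h after inoculation. Survivors per group of 6 were counted on day 5, i.e. 4 days after the first dose. Body-weight change of treated minus control mice was also recorded.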
# Mus musculus [6] = test: Toxicity in mouse P388 cells allografted CD2F1 mouse assessed as mouse survival at 30 mg/kg, ip of total 9 doses starting 24 hrs post tumor inoculation measured on day 5 of inoculation relative to control; type: organism-based; design: dose 30 mg/kg, route intraperitoneal; details: in vivo; outline: as §3
# Mus musculus [7] = test: Toxicity in mouse P388 cells allografted CD2F1 mouse assessed as body weight loss at 120 mg/kg, ip of total 9 doses starting 24 hrs post tumor inoculation measured on day 5 of inoculation relative to control; type: organism-based; design: dose 120 mg/kg, route intraperitoneal; details: in vivo; outline: as §2
# Mus musculus [8] = test: Toxicity in mouse P388 cells allografted CD2F1 mouse assessed as body weight loss at 60 mg/kg, ip of total 9 doses starting 24 hrs post tumor inoculation measured on day 5 of inoculation relative to control; type: organism-based; design: dose 60 mg/kg, route intraperitoneal; details: in vivo; outline: as §2
# P388 [9] = test: Antitumor activity against mouse P388 cells allografted in CD2F1 mouse assessed as increase in mouse survival at 60 mg/kg, ip of total 9 doses starting 24 hrs post tumor inoculation measured on day 5 of inoculation relative to control; type: functional; details: route intraperitoneal; outline: as §1
# P388 [10] = test: Antitumor activity against mouse P388 cells allografted in CD2F1 mouse assessed as increase in mouse survival at 7.5 mg/kg, ip of total 9 doses starting 24 hrs post tumor inoculation measured on day 5 of inoculation relative to control; type: functional; details: route intraperitoneal; outline: as §1
# Mus musculus [11] = test: Toxicity in mouse P388 cells allografted CD2F1 mouse assessed as mouse survival at 15 mg/kg, ip of total 9 doses starting 24 hrs post tumor inoculation measured on day 5 of inoculation relative to control; type: organism-based; design: dose 15 mg/kg, route intraperitoneal; details: in vivo; outline: as §3
# Mus musculus [12] = test: Toxicity in mouse P388 cells allografted CD2F1 mouse assessed as body weight loss at 7.5 mg/kg, ip of total 9 doses starting 24 hrs post tumor inoculation measured on day 5 of inoculation relative to control; type: organism-based; design: dose 7.5 mg/kg, route intraperitoneal; details: in vivo; outline: as §2
# P388 [13] = test: Antitumor activity against mouse P388 cells allografted in CD2F1 mouse assessed as increase in mouse survival at 3.75 mg/kg, ip of total 9 doses starting 24 hrs post tumor inoculation measured on day 5 of inoculation relative to control; type: functional; details: route intraperitoneal; outline: as §1
# P388 [14] = test: Antitumor activity against mouse P388 cells allografted in CD2F1 mouse assessed as increase in mouse survival at 1.88 mg/kg, ip of total 9 doses starting 24 hrs post tumor inoculation measured on day 5 of inoculation relative to control; type: functional; details: route intraperitoneal; outline: as §1
# Mus musculus [15] = test: Toxicity in mouse P388 cells allografted CD2F1 mouse assessed as mouse survival at 3.75 mg/kg, ip of total 9 doses starting 24 hrs post tumor inoculation measured on day 5 of inoculation relative to control; type: organism-based; design: dose 3.75 mg/kg, route intraperitoneal; details: in vivo; outline: as §3
# Mus musculus [16] = test: Toxicity in mouse P388 cells allografted CD2F1 mouse assessed as body weight loss at 3.75 mg/kg, ip of total 9 doses starting 24 hrs post tumor inoculation measured on day 5 of inoculation relative to control; type: organism-based; design: dose 3.75 mg/kg, route intraperitoneal; details: in vivo; outline: as §2
# Mus musculus [17] = test: Toxicity in mouse P388 cells allografted CD2F1 mouse assessed as mouse survival at 1.88 mg/kg, ip of total 9 doses starting 24 hrs post tumor inoculation measured on day 5 of inoculation relative to control; type: organism-based; design: dose 1.88 mg/kg, route intraperitoneal; details: in vivo; outline: as §3
# Mus musculus [18] = test: Toxicity in mouse P388 cells allografted CD2F1 mouse assessed as body weight loss at 1.88 mg/kg, ip of total 9 doses starting 24 hrs post tumor inoculation measured on day 5 of inoculation relative to control; type: organism-based; design: dose 1.88 mg/kg, route intraperitoneal; details: in vivo; outline: as §2
# Mus musculus [19] = test: Toxicity in mouse P388 cells allografted CD2F1 mouse assessed as body weight loss at 200 mg/kg, ip of total 9 doses starting 24 hrs post tumor inoculation measured on day 5 of inoculation relative to control; type: organism-based; design: dose 200 mg/kg, route intraperitoneal; details: in vivo; outline: as §2
# P388 [20] = test: Antitumor activity against mouse P388 cells allografted in CD2F1 mouse assessed as increase in mouse survival at 50 mg/kg, ip of total 9 doses starting 24 hrs post tumor inoculation measured on day 5 of inoculation relative to control; type: functional; details: route intraperitoneal; outline: as §1
# P388 [21] = test: Antitumor activity against mouse P388 cells allografted in CD2F1 mouse assessed as increase in mouse survival at 200 mg/kg, ip of total 9 doses starting 24 hrs post tumor inoculation measured on day 5 of inoculation relative to control; type: functional; details: route intraperitoneal; outline: as §1
# Mus musculus [22] = test: Toxicity in mouse P388 cells allografted CD2F1 mouse assessed as body weight loss at 12.5 mg/kg, ip of total 9 doses starting 24 hrs post tumor inoculation measured on day 5 of inoculation relative to control; type: organism-based; design: dose 12.5 mg/kg, route intraperitoneal; details: in vivo; outline: as §2
# Mus musculus [23] = test: Toxicity in mouse P388 cells allografted CD2F1 mouse assessed as mouse survival at 50 mg/kg, ip of total 9 doses starting 24 hrs post tumor inoculation measured on day 5 of inoculation relative to control; type: organism-based; design: dose 50 mg/kg, route intraperitoneal; details: in vivo; outline: as §3
# Mus musculus [24] = test: Toxicity in mouse P388 cells allografted CD2F1 mouse assessed as mouse survival at 100 mg/kg, ip of total 9 doses starting 24 hrs post tumor inoculation measured on day 5 of inoculation relative to control; type: organism-based; design: dose 100 mg/kg, route intraperitoneal; details: in vivo; outline: as §3
# P388 [25] = test: Antitumor activity against mouse P388 cells allografted in CD2F1 mouse assessed as increase in mouse survival at 12.5 mg/kg, ip of total 9 doses starting 24 hrs post tumor inoculation measured on day 5 of inoculation relative to control; type: functional; details: route intraperitoneal; outline: as §1
# Mus musculus [26] = test: Toxicity in mouse P388 cells allografted CD2F1 mouse assessed as mouse survival at 25 mg/kg, ip of total 9 doses starting 24 hrs post tumor inoculation measured on day 5 of inoculation relative to control; type: organism-based; design: dose 25 mg/kg, route intraperitoneal; details: in vivo; outline: as §3
# P388 [27] = test: Antitumor activity against mouse P388 cells allografted in CD2F1 mouse assessed as increase in mouse survival at 100 mg/kg, ip of total 9 doses starting 24 hrs post tumor inoculation measured on day 5 of inoculation relative to control; type: functional; details: route intraperitoneal; outline: as §1
# Mus musculus [28] = test: Toxicity in mouse P388 cells allografted CD2F1 mouse assessed as body weight loss at 50 mg/kg, ip of total 9 doses starting 24 hrs post tumor inoculation measured on day 5 of inoculation relative to control; type: organism-based; design: dose 50 mg/kg, route intraperitoneal; details: in vivo; outline: as §2
# Mus musculus [29] = test: Toxicity in mouse P388 cells allografted CD2F1 mouse assessed as body weight loss at 25 mg/kg, ip of total 9 doses starting 24 hrs post tumor inoculation measured on day 5 of inoculation relative to control; type: organism-based; design: dose 25 mg/kg, route intraperitoneal; details: in vivo; outline: as §2
# Mus musculus [30] = test: Toxicity in mouse P388 cells allografted CD2F1 mouse assessed as mouse survival at 12.5 mg/kg, ip of total 9 doses starting 24 hrs post tumor inoculation measured on day 5 of inoculation relative to control; type: organism-based; design: dose 12.5 mg/kg, route intraperitoneal; details: in vivo; outline: as §3
# Mus musculus [31] = test: Toxicity in mouse P388 cells allografted CD2F1 mouse assessed as mouse survival at 200 mg/kg, ip of total 9 doses starting 24 hrs post tumor inoculation measured on day 5 of inoculation relative to control; type: organism-based; design: dose 200 mg/kg, route intraperitoneal; details: in vivo; outline: as §3
# P388 [32] = test: Antitumor activity against mouse P388 cells allografted in CD2F1 mouse assessed as increase in mouse survival at 25 mg/kg, ip of total 9 doses starting 24 hrs post tumor inoculation measured on day 5 of inoculation relative to control; type: functional; details: route intraperitoneal; outline: as §1
# Mus musculus [33] = test: Toxicity in mouse P388 cells allografted CD2F1 mouse assessed as body weight loss at 100 mg/kg, ip of total 9 doses starting 24 hrs post tumor inoculation measured on day 5 of inoculation relative to control; type: organism-based; design: dose 100 mg/kg, route intraperitoneal; details: in vivo; outline: as §2
smiles,measurement,setting,value
CCCCOc1ccc(-c2c(COC(=O)NC)c(COC(=O)NC)c(C)n2C)cc1,T/C,P388 [1],144%
same,Activity,Mus musculus [2],2.1 g
same,T/C,P388 [3],146%
same,Activity,Mus musculus [4],2.8 g
same,Activity,Mus musculus [5],Non-toxic
same,Activity,Mus musculus [6],Non-toxic
same,Activity,Mus musculus [7],3.4 g
same,Activity,Mus musculus [8],4.1 g
same,T/C,P388 [9],90%
same,T/C,P388 [10],137%
same,Activity,Mus musculus [11],Non-toxic
same,Activity,Mus musculus [12],1.3 g
CNC(=O)OCc1c(COC(=O)NC)c(-c2ccc(-c3ccccc3)cc2)n(C)c1C,T/C,P388 [13],144%
same,T/C,P388 [1],144%
same,Activity,Mus musculus [2],3.1 g
same,T/C,P388 [3],153%
same,Activity,Mus musculus [4],3.6 g
same,T/C,P388 [14],135%
same,Activity,Mus musculus [15],Non-toxic
same,Activity,Mus musculus [16],1.3 g
same,Activity,Mus musculus [17],Non-toxic
same,Activity,Mus musculus [5],Non-toxic
same,Activity,Mus musculus [6],Non-toxic
same,T/C,P388 [10],144%
same,Activity,Mus musculus [18],0.6 g
same,Activity,Mus musculus [11],Non-toxic
same,Activity,Mus musculus [12],2.2 g
CNC(=O)OCc1c(COC(=O)NC)c(-c2ccc(Sc3ccccc3)cc2)n(C)c1C,Activity,Mus musculus [19],3 g
same,T/C,P388 [20],162%
same,T/C,P388 [21],108%
same,Activity,Mus musculus [22],0.9 g
same,Activity,Mus musculus [23],Non-toxic
same,Activity,Mus musculus [24],Non-toxic
same,T/C,P388 [25],142%
same,Activity,Mus musculus [26],Non-toxic
same,T/C,P388 [27],171%
same,Activity,Mus musculus [28],2.1 g
same,Activity,Mus musculus [29],2.1 g
same,Activity,Mus musculus [30],Non-toxic
same,Activity,Mus musculus [31],Non-toxic
same,T/C,P388 [32],146%
same,Activity,Mus musculus [33],3.3 g
